Measurements taken from ChEMBL document CHEMBL4334542, “Antimalarial N 1,N 3-Dialkyldioxonaphthoimidazoliums: Synthesis, Biological Activity, and Structure-activity Relationships” (ACS Med Chem Lett, 2020).
Active and inactive are the calls of the source. The calls are words filed in the database; no cut-off is given here.

How the values were obtained:
[1] = AUC (0 to last) in C57BL/6 mouse at 20 mg/kg, po measured upto 24 hrs by LCMS analysis; assay type: ADME, organism-based; set-up: dose 20 mg/kg, time 0 - last, route oral; conditions: in vivo
[2] = Redox cycling activity of the compound […] measured after 45 mins by phenol red reagent based horseradish peroxidase coupled assay
Outline: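 Redox cycling EC50 determined by the phenol red horseradish peroxidase assay.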

[3] = system: Plasmodium falciparum; experiment: Antimalarial activity against Plasmodium falciparum 3D7 infected in NOD-SCID IL-2Ry deficient mouse assessed as reduction in parasitemia at 50 mg/kg, po administered on day 3 to 6 and measured on day 7 by TER-119-PE and SYTO-19 dye based flow cytometry; assay type: functional, organism-based
Outline: (§1)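 Humanized mouse infected with P. falciparum Pf3D7 0087/N9; oral dosing on Days 3–6 at 5 dose levels spanning 1–50 mg/kg. Parasitemia measured each treatment day and on Day 7. ED90 from non-linear fit of log Day-7 parasitemia against oral dose, relative to untreated controls.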

[4] = system: Plasmodium falciparum; experiment: Antimalarial activity against asexual stage of Plasmodium falciparum W2 assessed as reduction in parasite growth incubated for 96 hrs by SYBR Green I dye-based fluorescence assay; assay type: functional, organism-based; conditions: W2, 96 h
[5] = system: Plasmodium falciparum; experiment: Antimalarial activity against Plasmodium falciparum NF54 incubated for 48 hrs by [3H]-hypoxanthine incorporation assay; assay type: functional, organism-based
[6] = system: Plasmodium falciparum; experiment: Antimalarial activity against asexual stage of Plasmodium falciparum 3D7 infected in erythrocytes assessed as reduction in parasite growth incubated for 48 hrs under hypoxic condition by Hoechst 33342 staining based flow cytometry; assay type: functional, organism-based; conditions: 3D7, 48 h
Outline: (§2)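 Asexual Dd2 and 3D7 parasites in erythrocytes; DNA content of infected cells measured by Hoechst 33342 staining and FACS. IC50 is the concentration giving 50% of the net fluorescence of untreated control cultures; mean ± SD of n = 3 separate determinations.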

[7] = Toxicity in C57BL/6 mouse assessed as distress effect at 20 mg/kg, po observed upto 24 hrs; assay type: organism-based; conditions: in vivo
Outline: (§3)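 Male C57BL6 mice given one dose, 2 mg/kg iv or 20 mg/kg oral (n=3 per route), checked for signs of distress 24 h after dosing.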

[8] = Volume of distribution in C57BL/6 mouse at 2 mg/kg, iv measured upto 24 hrs by LCMS analysis; assay type: ADME, organism-based; conditions: in vivo
[9] = Tmax in C57BL/6 mouse at 20 mg/kg, po measured upto 24 hrs by LCMS analysis; assay type: ADME, organism-based; conditions: in vivo
[10] = Effective permeability of compound at pH 7.4 measured after 16 hrs PAMPA; assay type: ADME; conditions: pH 7.4, 16 h
[11] = Oral bioavailability in C57BL/6 mouse at 20 mg/kg measured upto 24 hrs by LCMS analysis; assay type: ADME, organism-based; conditions: in vivo
[12] = Cmax in C57BL/6 mouse at 20 mg/kg, po measured upto 24 hrs by LCMS analysis; assay type: ADME, organism-based; set-up: dose 20 mg/kg, route oral; conditions: in vivo
[13] = system: Plasmodium falciparum; experiment: Antimalarial activity against asexual stage of Plasmodium falciparum K1 assessed as reduction in parasite growth incubated for 96 hrs by SYBR Green I dye-based fluorescence assay; assay type: functional, organism-based; conditions: K1, 96 h
Outline: (§4)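 Asexual NF54, K1 and W2 parasites; proliferation read as SYBR Green I fluorescence. IC50 is the concentration giving 50% of the net SYBR Green I fluorescence of untreated control cultures; mean ± SEM of n = 3 independent biological replicates.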

[14] = Toxicity in C57BL/6 mouse at 2 mg/kg, iv; assay type: organism-based; conditions: in vivo; outline: as §3
[15] = Time at which plasma concentration stays above in vitro IC50 for asexual stage of Plasmodium falciparum 3D7 infected in erythrocytes in C57BL/6 mouse at 20 mg/kg, po; assay type: ADME, organism-based; conditions: in vivo
[16] = Solubility of compound at pH 7.4 measured after 24 hrs; assay type: physicochemical; conditions: buffer
Outline: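 Water solubility measured at pH 7.4.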

[17] = system: Plasmodium falciparum; experiment: Antimalarial activity against asexual stage of Plasmodium falciparum NF54 assessed as reduction in parasite growth incubated for 96 hrs by SYBR Green I dye-based fluorescence assay; assay type: functional, organism-based; conditions: NF54, 96 h; outline: as §4
[18] = Half life in C57BL/6 mouse at 2 mg/kg, iv measured upto 24 hrs by LCMS analysis; assay type: ADME, organism-based; conditions: in vivo
[19] = Half life in C57BL/6 mouse at 20 mg/kg, po measured upto 24 hrs by LCMS analysis; assay type: ADME, organism-based; conditions: in vivo
[20] = system: Plasmodium falciparum; experiment: Antimalarial activity against Plasmodium falciparum NF54 late gametocytes transfected with luciferase gene incubated for 48 hrs by luciferase reporter gene assay; assay type: functional, organism-based; conditions: NF54, 48 h
Outline: (§5)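 Gametocytes of NF54-Pfs16-GFP-Luc, early (>95% stage II/III) or late (>90% stage IV/V); luciferase read-out. IC50 is the concentration giving 50% reduction of luminescence; mean ± SEM of n = 3 independent biological replicates.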

[21] = Stability in rat liver microsomes incubated for 45 mins in presence of NADPH by chromatographic analysis; assay type: ADME, Microsome; conditions: 0.75 h
[22] = Toxicity in C57BL/6 mouse assessed as distress effect at 2 mg/kg, iv observed upto 24 hrs; assay type: organism-based; conditions: in vivo; outline: as §3
[23] = system: Plasmodium falciparum; experiment: Antimalarial activity against Plasmodium falciparum NF54 early gametocytes transfected with luciferase gene incubated for 48 hrs by luciferase reporter gene assay; assay type: functional, organism-based; conditions: NF54, 48 h; outline: as §5
[24] = Toxicity in C57BL/6 mouse at 20 mg/kg, po; assay type: organism-based; conditions: in vivo; outline: as §3
[25] = system: Plasmodium falciparum; experiment: Antimalarial activity against Plasmodium falciparum TM90C2B incubated for 48 hrs by [3H]-hypoxanthine incorporation assay; assay type: functional, organism-based
[26] = AUC (0 to last) at steady state in C57BL/6 mouse at 2 mg/kg, iv measured upto […] by LCMS analysis; assay type: ADME, organism-based; set-up: dose 2 mg/kg, time 0 - last, route intravenous; conditions: in vivo
[27] = system: CHO-K1; experiment: Cytotoxicity against CHOK1 cells assessed as reduction in cell viability incubated for 48 hrs by CellTiter 96 aqueous one solution assay; assay type: cell-based; conditions: Cricetulus griseus, CHO-K1, 48 h
Outline: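 Cell growth measured by a tetrazolium dye assay. IC50 is the concentration reducing growth by 50% relative to untreated cultures; mean ± SD of n = 3 separate determinations.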

[28] = system: Plasmodium falciparum; experiment: Antimalarial activity against Plasmodium falciparum K1 incubated for 48 hrs by [3H]-hypoxanthine incorporation assay; assay type: functional, organism-based
[29] = system: Plasmodium falciparum; experiment: Antimalarial activity against Plasmodium falciparum 3D7 infected in orally dosed NOD-SCID IL-2Ry deficient mouse assessed as reduction in parasitemia administered on day 3 to 6 and measured on day 7 by TER-119-PE and SYTO-19 dye based flow cytometry; assay type: functional; conditions: 3D7, po; outline: as §1
[30] = system: Plasmodium falciparum; experiment: Antimalarial activity against asexual stage of Plasmodium falciparum Dd2 infected in erythrocytes assessed as reduction in parasite growth incubated for 48 hrs under hypoxic condition by Hoechst 33342 staining based flow cytometry; assay type: functional, organism-based; conditions: Dd2, 48 h; outline: as §2

Q: For Cc1n(C(C)C)c2c([n+]1C(C)C)C(=O)c1ccccc1C2=O.[Br-], which AUClast [1] is on record?
A: The AUClast was 69 µmol·min/L.

Q: And the Activity [2]?
A: The Activity was “Active”.

Q: And the Activity [3]?
A: The Activity was “inactive”.

Q: What about the IC50 [4] of the same molecule?
A: The IC50 was 2.18 nM.

Q: What about the IC50 [5] of the same molecule?
A: The IC50 was 1 nM.

Q: What about the IC50 [6] of the same molecule?
A: Its IC50 is 6.5 nM.

Q: And the Activity [7]?
A: Its Activity is “Non-Toxic”.

Q: And the Vd [8]?
A: Its Vd is 8.3 L/kg.

Q: And the Tmax [9]?
A: Its Tmax is 2 h.

Q: And the Peff [10]?
A: The Peff was “Impermeable”.

Q: And the bioavailability [11]?
A: Its bioavailability is 5%.

Q: And the Cmax [12]?
A: The Cmax was 337 nM.

Q: And the IC50 [13]?
A: The IC50 was 2.5 nM.

Q: And the Activity [14]?
A: The Activity was “Non-Toxic”.

Q: And the Time [15]?
A: The Time was 24 h.

Q: What about the solubility at 24 h [16] of the same molecule?
A: The solubility at 24 h was greater than 100 µM.

Q: And the IC50 [17]?
A: The IC50 was 1.43 nM.

Q: What about the half-life [18] of the same molecule?
A: Its half-life is 1.4 h.

Q: What about the half-life [19] of the same molecule?
A: Its half-life is 11.3 h.

Q: What about the IC50 [20] of the same molecule?
A: The IC50 was 653 nM.

Q: And the Stability [21]?
A: Its Stability is “Stable”.

Q: And the Activity [22]?
A: Its Activity is “Non-Toxic”.

Q: What about the IC50 [23] of the same molecule?
A: Its IC50 is 72 nM.

Q: And the Activity [24]?
A: Its Activity is “Non-Toxic”.

Q: And the IC50 [25]?
A: The IC50 was 1.6 nM.

Q: What about the AUClast [26] of the same molecule?
A: Its AUClast is 130 µmol·min/L.

Q: And the IC50 [27]?
A: The IC50 was 56700 nM.

Q: What about the IC50 [28] of the same molecule?
A: The IC50 was 1.9 nM.

Q: What about the ED90 [29] of the same molecule?
A: The ED90 was 34 mg/kg.

Q: And the IC50 [30]?
A: The IC50 was 4.7 nM.
